Results from different studies.
Lines come from different studies, so protocols differ.
NT5E: 5'-nucleotidase (NT5E, Homo sapiens, UniProt P21589)

Structure (SMILES)	target	effect on	mode	method	tested at	measurement	result
O=C(NS(=O)(=O)c1ccc(C(F)(F)F)cc1)c1cc2ccccc2n1Cc1ccc(Br)c2ccccc12	Xanthine dehydrogenase/oxidase (XDH, Bos taurus, UniProt P80457)	enzyme activity	inhibitor	absorbance	10 µM	inhibition	17.2%
C1=C/COCc2cc(ccc2OCCN2CCCC2)Nc2nccc(n2)-c2cccc(c2)COC/1	Cyclin-dependent kinase 13 (CDK13, Homo sapiens, UniProt Q14004)	cell-free assay			0.1 µM	remaining signal	60%
CCCCC(=O)Nc1ccc(-c2ccc3ncn(CCC)c(=O)c3c2)cn1	Phosphatidylinositol 4-kinase beta (PI4KB, Homo sapiens, UniProt Q9UBF8)	binding		competition with immobilised ligand	0.5 µM	remaining binding	53%
NC/C(=C\F)COc1cccc(Cn2c(=S)[nH]c(=O)c3[nH]cnc32)c1	Lactoperoxidase (LPO, Bos taurus, UniProt P80025)	enzyme activity	inhibitor		2.5 µM	remaining activity	81.1%
Cc1cc(-c2ccccc2)c(C#N)c(SCC(=O)Nc2nccs2)n1	NT5E	enzyme activity	inhibitor	HPLC	10 µM	inhibition	91%
COc1ccc2oc(-c3ccc4nc(N)oc4c3)c/c(=N\c3ccccc3NC(=O)CCN)c2c1	Platelet-derived growth factor receptor alpha (PDGFRA, Homo sapiens, UniProt P16234)	binding			1 µM	remaining binding	103%
CC(=O)ON=C1C=CC(=C(C#N)c2ccccc2)C=C1	Dual specificity tyrosine-phosphorylation-regulated kinase 1A (Dyrk1a, Rattus norvegicus, UniProt Q63470)	enzyme activity	inhibitor	ADP detection	2 µM	activity vs control	87%
N#Cc1c(C(F)(F)F)cc(-c2ccccc2)nc1SCC(=O)Nc1cccnc1	NT5E	enzyme activity	inhibitor		10 µM	inhibition	40%
